Results published in the array DNA melting data of Ke et al. (doi:10.1101/2024.01.08.574731).

Experiments:
[1] = folding enthalpy; higher = less favourable; fluorescence melt of hairpins on a sequencing array, two-state fit; conditions: sodium 0.088 M
Procedure, shortened: (§1)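 On a sequenced MiSeq flow cell, library hairpins with annealed Cy3 and quencher oligos were imaged for Cy3 fluorescence in 2.5 °C steps up to 60 °C, in 50 mM Na-HEPES pH 8.0, 25 mM NaCl. Normalisation used pre-quench Cy3 and control constructs. Bootstrapped two-state fits gave melting temperature and folding enthalpy, combined by inverse variance across four replicates and with fitted temperatures raised by 9.35 °C to match UV melts.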

[2] = melting temperature; fluorescence melt of hairpins on a sequencing array, two-state fit, raised by 9.35 °C to match UV melts; conditions: sodium 0.088 M
Procedure, shortened: as §1

Sequence | folding enthalpy [1] [kcal/mol] | Tm [2] [°C]
GGGGACGAAAGTCCTCCC ((((((....)))..))) | -10.8 | 48.3
GGGGACGAAAGTCGCCC ((((((....))).))) | -13.9 | 64.9
GGGGACGAAAGTCTGCCC ((((((....)))..))) | -14.4 | 44.1
GGGGACGCGAAAGCGCCC (((..(((....)))))) | -12.9 | 60
GGGGATGGAAACGTCTCC ((.((.(....).)).)) | -26 | 36.5
GGGGATTCGAAAGAACCC (((..(((....)))))) | -20.5 | 47.4
GGGGCCGAAAGGCGGCCC ((((((....)))..))) | -15.1 | 68.2
GGGGCCGCGAAAGCGCCC (((..(((....)))))) | -11 | 66
GGGGCCGGAAACAGCCCC (((((.(....).))))) | -41.3 | 57
GGGGCCGGAAACGGCCTC (.(((((....))))).) | -10.4 | 69.2
GGGGCGACGAAAGTCCCC (((..(((....)))))) | -16.4 | 56
GGGGCGGCGAAAGCCCCC (((..(((....)))))) | -16.6 | 64
GGGGCGGGAAACCACCCC ((((.((....)).)))) | -52 | 55
GGGGCTACGAAAGTACCC (((..(((....)))))) | -22.1 | 48
GGGGCTCCGAAAGGACCC (((..(((....)))))) | -35.3 | 56.9
GGGGCTGCGAAAGCACCC (((..(((....)))))) | -24.5 | 62.5
GGGGCTGGAAACAACCCC ((((.((....)).)))) | -41.2 | 49.2
GGGGCTGGAAACAGCCTC (.(((((....))))).) | -14.4 | 59.8
GGGGCTGGAAACAGCTCC ((.((((....)))).)) | -28.5 | 57.7
GGGGCTGGAAACGGCTCC ((.((.(....).)).)) | -38.7 | 48.6
GGGGGCGAAAGCCAACCC ((((((....)))..))) | -17.9 | 52.7
GGGGGCGAAAGCCCACCC ((((((....)))..))) | -10.1 | 57.3
GGGGGCGAAAGCCCGCCC ((((((....)))..))) | -9.36 | 55.6

Sequence | folding enthalpy [1] [kcal/mol] | Tm [2] [°C]
GGGGGCGGAAACGCCTCC ((.((((....)))).)) | -24.1 | 66.7
GGGGGTCGAAAGACGCCC (((.(((....))).))) | -21.5 | 68.7
GGGGGTGGAAACACCCTC (.(((((....))))).) | -16.7 | 64.5
GGGGGTGGAAACATCCCC ((((.((....)).)))) | -34.7 | 56.8
GGGGGTGGAAACGCTCCC (((.(.(....).).))) | -25.9 | 47.1
GGGGTACGAAAGTAGCCC (((.(((....))).))) | -42.7 | 67.7
GGGGTAGAAATACCCC ((((((....)))))) | -34.9 | 60.4
GGGGTAGCGAAAGCTCCC (((..(((....)))))) | -23.2 | 58.4
GGGGTAGGAAACTACCCC (((((((....))))))) | -25.7 | 67.2
GGGGTCGAAAGACGACCC ((((((....)))..))) | -19.6 | 61.8
GGGGTCGAAAGACGCCCC ((((((....)))..))) | -13 | 60.2
GGGGTCGAAAGACGGCCC ((((((....)))..))) | -22.1 | 48.9
GGGGTCGGAAACGACTCC ((.((((....)))).)) | -34.4 | 59.5
GGGGTCGGAAACGGCCTC (.((.((....)).)).) | -26.4 | 51.5
GGGGTGCGAAAGCATCCC (((.(((....))).))) | -28.5 | 68.4
GGGGTGGGAAACCACTCC ((.((((....)))).)) | -35.1 | 54.6
GGGGTGGGAAACCATCCC (((.(((....))).))) | -41.7 | 56.6
GGGGTGGGAAACTACCCC (((((.(....).))))) | -46.6 | 55.8
GGGGTGTCGAAAGACCCC (((..(((....)))))) | -30.4 | 58.7
GGGGTTCGAAAGAAACCC (((.(((....))).))) | -41.3 | 59.5
GGGGTTGGAAACAATCCC (((.(((....))).))) | -42.4 | 52.5
GGGGTTGGAAACGACTCC ((.((.(....).)).)) | -23.1 | 41.6
GGGGTTGGAAACGATCCC (((.(.(....).).))) | -23 | 39.1

Sequence | folding enthalpy [1] [kcal/mol] | Tm [2] [°C]
GGGTAACGAAAGTTCCCC (((.(((....))).))) | -27.4 | 50.6
GGGTAAGGAAACTTATCC ((.((((....)))).)) | -29.2 | 40.1
GGGTAAGGAAACTTGCCC (((.(((....))).))) | -36.6 | 50.5
GGGTACCGAAAGGTCCC (((.(((....)))))) | -24.2 | 54.9
GGGTACCGAAAGGTCCCC (((.(((....))).))) | -22.9 | 55.7
GGGTACGAAAGTAGTCCC ((((((....)))..))) | -20.8 | 36.4
GGGTACGAAAGTATACCC ((((((....)))..))) | -25.9 | 43.9
GGGTACGAAAGTATTCCC ((((((....)))..))) | -20.4 | 35.5
GGGTAGAAATACCC (((((....))))) | -23.1 | 47.9
GGGTAGCCGAAAGGCCCC (((..(((....)))))) | -16.1 | 54
GGGTAGCGAAAGCTTCCC (((.(((....))).))) | -36.5 | 56.6
GGGTAGGGAAACCTGCCC (((.(((....))).))) | -45 | 55.7
GGGTATGGAAACATGCTC (.(.(((....))).).) | -23.1 | 33.4
GGGTCACCGAAAGGTCCC (((..(((....)))))) | -17.1 | 38.9
GGGTCACGAAAGTGTCCC (((.(((....))).))) | -39.8 | 59.6
GGGTCAGGAAACTGGTCC ((..(((....)))..)) | -30.1 | 39.9
GGGTCCCGAAAGGGTCCC (((.(((....))).))) | -31 | 64.9
GGGTCCGAAAGGAACCCC ((((((....)))..))) | -13.9 | 61.7
GGGTCCGAAAGGAATCCC ((((((....)))..))) | -22.1 | 46.7
GGGTCCGAAAGGACTCCC ((((((....)))..))) | -11 | 50.6
GGGTCCGAAAGGAGGCCC ((((((....)))..))) | -18.7 | 50.3
GGGTCCGGAAACGGGCTC (.(.(((....))).).) | -21.3 | 50.5
GGGTCGCCGAAAGGCCCC (((..(((....)))))) | -11.1 | 46.4

Sequence | folding enthalpy [1] [kcal/mol] | Tm [2] [°C]
GGGTCGCGAAAGCGTCCC (((.(((....))).))) | -29 | 67.1
GGGTCTCGAAAGAGTCCC (((.(((....))).))) | -36.9 | 53.8
GGGTCTTCGAAAGAACCC (((..(((....)))))) | -29.2 | 40.6
GGGTGAGGAAACTCACTC (.(((((....))))).) | -17.8 | 53.9
GGGTGAGGAAACTCGCTC (.(.(((....))).).) | -21.6 | 38.1
GGGTGCGAAAGCAAACCC ((((((....)))..))) | -29.3 | 55.9
GGGTGCGAAAGCAAGCCC ((((((....)))..))) | -23.1 | 53.8
GGGTGCGGAAACGCGCTC (.(.(((....))).).) | -16.5 | 57.2
GGGTGCTCGAAAGAGCCC (((..(((....)))))) | -17.7 | 52.6
GGGTGGACGAAAGTCCCC (((..(((....)))))) | -12.4 | 49.7
GGGTGGGGAAACCCACTC (.(((((....))))).) | -16.7 | 53
GGGTGGGGAAACCCGCTC (.(.(((....))).).) | -17.7 | 49.1
GGGTGGGGAAACCCGTCC ((..(((....)))..)) | -19 | 48.8
GGGTGTCGAAAGACCCC (((.(((....)))))) | -35.6 | 56.4
GGGTGTCGAAAGACCCCC (((.(((....))).))) | -24.2 | 56.4
GGGTGTCGAAAGACTCCC (((.(((....))).))) | -42.3 | 58.3
GGGTGTGGAAACACGTCC ((..(((....)))..)) | -13.6 | 40.1
GGGTTACCGAAAGGTCCC (((..(((....)))))) | -19.4 | 41
GGGTTAGGAAACCAACCC (((((.(....).))))) | -33.9 | 45.6
GGGTTAGGAAACTAGCCC (((.(((....))).))) | -24.3 | 49
GGGTTCGAAAGAAACCC ((((((....))).))) | -34.7 | 54.4
GGGTTCGAAAGAAGACCC ((((((....)))..))) | -21.2 | 41.8
